Consider twelve compounds from ChEMBL document CHEMBL4354817, “4-(3-Aminoazetidin-1-yl)pyrimidin-2-amines as High-Affinity Non-imidazole Histamine H3 Receptor Agonists with in Vivo Central Nervous System Activity” (J Med Chem, 2019).

The target in assay [1] is T1, Histamine H3 receptor (Homo sapiens, UniProt Q9Y5N1). The experiment in a line: Displacement of [3H]NAMH from human H3R expressed in HEK293T cells incubated for 2 hrs by microbeta scintillation counting analysis. It is filed as cell-based. In short, it runs like this:
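Homogenates of HEK293T cells transiently expressing hH3R or mH3R, harvested 48 h post-transfection, incubated with 2 nM [3H]NAMH and increasing unlabeled ligand in 50 mM Tris–HCl pH 7.4, 2 h at 25 °C. Rapid filtration over 0.5% PEI-coated GF/C filters, scintillation counting. One-site fit; IC50 converted to pKi by Cheng–Prusoff; three experiments in triplicate.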

For assay [2], the target named is T1, Histamine H3 receptor. The assay is described as follows: Intrinsic activity at human H3R expressed on HEK293T cells assessed as activation of forskolin-induced CRE-driven luciferase activity co-incubated with forskolin for 6 hrs and measured after 30 mins by CRE-luciferase reporter gene assay relative to histamine. It is filed as functional. In short, it runs like this:
(§1)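 HEK293T cells transiently transfected (PEI method) in suspension with receptor cDNA (1000 ng), CRE-luciferase (2500 ng) and empty pcDEF3; 50.000 cells/well on poly-L-lysine, grown 24 h. Stimulated with increasing ligand concentrations plus 1 μM forskolin, 37 °C, 5% CO2, 6 h. Luciferase reagent (ATP, D-luciferin) added, luminescence read after 30 min at 37 °C. Nonlinear regression; α relative to histamine; three experiments in triplicate.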

Assay [3] deals with T1, Histamine H3 receptor. The experiment in a line: Agonist activity at human H3R expressed on HEK293T cells assessed as inhibition of forskolin-induced CRE-driven luciferase activity co-incubated with forskolin for 6 hrs and measured after 30 mins by CRE-luciferase reporter gene assay. It is filed as functional. The method in brief:
as §1

Assay [4] deals with T1, Histamine H3 receptor. The experiment in a line: Displacement of [3H]-N-alpha-methylhistamine from human histamine H3 receptor expressed in CHO cells incubated for 40 min by liquid scintillation counting analysis. It is filed as cell-based.
Assay [5] deals with T1, Histamine H3 receptor. The assay is described as follows: Agonist activity at recombinant human H3R expressed on cells incubated for 60 mins by [35S]GTPgammaS binding assay. It is filed as functional.

T1 sequence (Q9Y5N1 whole entry): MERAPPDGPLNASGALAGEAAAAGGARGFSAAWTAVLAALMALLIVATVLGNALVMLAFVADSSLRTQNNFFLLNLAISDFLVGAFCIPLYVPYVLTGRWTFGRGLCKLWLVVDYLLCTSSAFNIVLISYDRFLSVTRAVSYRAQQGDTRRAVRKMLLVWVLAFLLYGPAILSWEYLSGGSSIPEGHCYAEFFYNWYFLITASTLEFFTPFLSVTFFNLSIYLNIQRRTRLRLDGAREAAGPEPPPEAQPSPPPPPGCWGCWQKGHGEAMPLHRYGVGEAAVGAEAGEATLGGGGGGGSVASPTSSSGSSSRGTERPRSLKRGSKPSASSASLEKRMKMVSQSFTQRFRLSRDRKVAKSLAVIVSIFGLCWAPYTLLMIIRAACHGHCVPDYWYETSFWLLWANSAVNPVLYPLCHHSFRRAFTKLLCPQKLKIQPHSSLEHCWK

On Histamine H3 receptor [1], `Nc1nccc(N2CC(N)C2)n1` showed a Ki of 0.0158 µM. Also, the Intrinsic activity on Histamine H3 receptor [2] was determined as 1.1. In addition, on Histamine H3 receptor [3], the EC50 is 0.00501 µM.

In turn, `CCNC1CN(c2cc(CC)nc(N)n2)C1` had an inhibitory constant (Ki) on Histamine H3 receptor [1] of 0.126 µM. In addition, the Intrinsic activity on Histamine H3 receptor [2] amounted to 0.9. In addition, at Histamine H3 receptor [3], the EC50 is 0.0316 µM.

`CCCCC(=O)O[C@H]1C[C@@H]2C[C@H]3[C@](NC)(CN2[C@@H](C)C1)C[C@]1(C(=O)Nc2c(C(=O)[C@H]4OC4(C)C)cccc21)[C@]3(C)C=O` had a Ki at Histamine H3 receptor [4] of 0.0501 µM. Further, on Histamine H3 receptor [5], the EC50 was 0.126 µM.

For the compound `CN(C)C1CN(c2ccnc(N)n2)C1`, the Ki at Histamine H3 receptor [1] is 0.0501 µM. For the same compound, the Intrinsic activity at Histamine H3 receptor [2] is 1. Moreover, on Histamine H3 receptor [3], the EC50 is 0.00398 µM.

In the case of `CCc1cc(N2CC(N)C2)nc(N)n1`, the Ki on Histamine H3 receptor [1] is 0.0794 µM. The Intrinsic activity on Histamine H3 receptor [2] came to 0.9. Further, the EC50 on Histamine H3 receptor [3] is 0.0316 µM.

Compound `CC(C)c1cc(N2CC(N(C)C)C2)nc(N)n1` had an inhibition constant Ki on Histamine H3 receptor [1] of 0.126 µM. For the same compound, the Intrinsic activity on Histamine H3 receptor [2] came out at 0.4. Also, the concentration for a half-maximal effect (EC50) at Histamine H3 receptor [3] was 0.1 µM.

Compound `CCNC1CN(c2cc(C(C)C)nc(N)n2)C1` showed a Ki at Histamine H3 receptor [1] of 0.1 µM. Also, on Histamine H3 receptor [2], the Intrinsic activity came to 0.3. Moreover, the EC50 on Histamine H3 receptor [3] is 0.158 µM.

Turning to `CCCCNC1CN(c2ccnc(N)n2)C1`, on Histamine H3 receptor [1], the affinity corresponds to a Ki of 0.0158 µM. At Histamine H3 receptor [2], the Intrinsic activity turned out to be 1.2. The EC50 on Histamine H3 receptor [3] was 0.000794 µM.

`CCN(CC)C1CN(c2ccnc(N)n2)C1` showed an inhibitory constant (Ki) at Histamine H3 receptor [1] of 0.0631 µM. Further, the Intrinsic activity at Histamine H3 receptor [2] was 1.2. Moreover, at Histamine H3 receptor [3], the EC50 is 0.00794 µM.

With `CCc1cc(N2CC(NC)C2)nc(N)n1`, the affinity on Histamine H3 receptor [1], expressed as Ki, was 0.0501 µM. At Histamine H3 receptor [2], the Intrinsic activity stood at 0.8. Moreover, the EC50 at Histamine H3 receptor [3] is 0.0251 µM.

At Histamine H3 receptor [1], `CCNC1CN(c2cc(C)nc(N)n2)C1` had a Ki of 0.0794 µM. Moreover, at Histamine H3 receptor [2], the Intrinsic activity stood at 1. In addition, the EC50 on Histamine H3 receptor [3] is 0.0126 µM.

With `CNC1CN(c2ccnc(N)n2)C1`, affinity on Histamine H3 receptor [1] was put at a Ki of 0.00631 µM. Also, the Intrinsic activity at Histamine H3 receptor [2] is 1.1. Further, the EC50 at Histamine H3 receptor [3] was 0.00126 µM.

As usually defined, the Ki is a dissociation constant, usually derived from enzyme kinetics or from competition with a known ligand. One may read the EC50 as the concentration that produces a half-maximal response.
